In PMC10644204 (Pharmacology Research & Perspectives, 2023):

Key:
healthy participants [1] = type: in vivo, human; conditions: moxifloxacin 400 mg single dose
[2] = Plasma pharmacokinetics, part 2 main QTc study; type: in vivo, human; conditions: human, plasma, oral, 400 mg
In short: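 Moderate-fat meal 30 min before each dose. Plasma sampled predose on Days 1, 5, 6 and 7, and on Day 7 at 0.5–24 h postdose. Test compound assayed by validated UHPLC-MS/MS (3.00–1000 ng mL−1).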

healthy participants [3] = assay: Safety assessments; type: in vivo, human; conditions: part 2, Moxifloxacin 400 mg (N = 40)
In short: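 Part 2 healthy participants confined from Day −2 of period 1 to Day 9 of period 4. […] AEs monitored throughout, recording duration, severity, causality and outcome, alongside safety ECGs, laboratory tests, physical examination and vital signs.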

QT interval = conditions: supratherapeutic vs therapeutic doses; cited from earlier work

SMILES: COc1c(N2C[C@@H]3CCCN[C@@H]3C2)c(F)cc2c(=O)c(C(=O)O)cn(C3CC3)c12 [Moxifloxacin, moxifloxacin, reference compound]
- Observations of ΔQTcF >30 ms (healthy participants [1]): no participants
- Cmax [2]: 1960 ng/mL
- Tmax [2]: 4 h
- AE: Abdominal pain (healthy participants [3]): 1 (3) n (%)
- AE: Acne (healthy participants [3]): 0 n (%)
- AE: Diarrhea (healthy participants [3]): 0 n (%)
- AE: Gastrointestinal disorders (healthy participants [3]): 2 (5) n (%)
- AE: General disorders and administration site conditions (healthy participants [3]): 1 (3) n (%)
- AE: Immune system disorders (healthy participants [3]): 1 (3) n (%)
- AE: Infections and infestations (healthy participants [3]): 0 n (%)
- AE: Maculopapular rash (healthy participants [3]): 0 n (%)
- AE: Medical device site dermatitis (healthy participants [3]): 0 n (%)
- AE: Nausea (healthy participants [3]): 0 n (%)
- AE: Nervous system disorders (healthy participants [3]): 2 (5) n (%)
- AE: Renal and urinary disorders (healthy participants [3]): 1 (3) n (%)
- AE: Reproductive system and breast disorders (healthy participants [3]): 0 n (%)
- AE: Respiratory, thoracic, and mediastinal disorders (healthy participants [3]): 0 n (%)
- AE: Skin and subcutaneous tissue disorders (healthy participants [3]): 0 n (%)
- AE: Vessel puncture site pain (healthy participants [3]): 1 (3) n (%)
- Any AE (healthy participants [3]): 4 (10) n (%)
- Any drug-related AE (healthy participants [3]): 2 (5) n (%)
- Drug-related AE: Abdominal pain (healthy participants [3]): 1 (3) n (%)
- Drug-related AE: Acne (healthy participants [3]): 0 n (%)
- Drug-related AE: Diarrhea (healthy participants [3]): 0 n (%)
- Drug-related AE: Fatigue (healthy participants [3]): 0 n (%)
- Drug-related AE: Gastrointestinal disorders (healthy participants [3]): 1 (3) n (%)
- Drug-related AE: General disorders and administration site conditions (healthy participants [3]): 0 n (%)
- Drug-related AE: Maculopapular rash (healthy participants [3]): 0 n (%)
- Drug-related AE: Nausea (healthy participants [3]): 0 n (%)
- Drug-related AE: Pruritus (healthy participants [3]): 0 n (%)
- Drug-related AE: Renal and urinary disorders (healthy participants [3]): 1 (3) n (%)
- Drug-related AE: Skin and subcutaneous tissue disorders (healthy participants [3]): 0 n (%)
- Drug-related AE: Urinary hesitation (healthy participants [3]): 1 (3) n (%)
- Any drug-related AE (healthy participants [3]; listed as moxifloxacin): 2 n (%)

SMILES: COc1cnc(-n2cnc(C)n2)c2c1c(C(=O)C(=O)N1CCN(C(=O)c3ccccc3)CC1)cn2COP(=O)(O)O [fostemsavir]
- QT prolongation (QT interval): QT prolongation with supratherapeutic doses but not therapeutic doses

SMILES: Cc1cc(/C=C/C#N)cc(C)c1Nc1ccnc(Nc2ccc(C#N)cc2)n1 [rilpivirine]
- QT prolongation (QT interval): QT prolongation with supratherapeutic doses but not therapeutic doses
